Measurements reported in ChEMBL document CHEMBL3259691, “Synthesis and cytotoxic activity of nitric oxide-releasing isosteviol derivatives” (Bioorg Med Chem Lett, 2014).
pIC50: −log10 of the molar value.

What was measured:
[1] = Cytotoxicity against mouse B16F10 cells after 48 hrs by MTT assay; assay type: functional, cell-based; conditions: B16-F10, 48 h
Summary of the method: (§1)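 Cells seeded in 96-well plates, exposed to compounds at various concentrations for 48 h at 37°C, 5% CO2. MTT (0.5 mg/mL) then added for 4 h, supernatant removed, formazan dissolved in DMSO, absorbance read at 570 nm. Percent inhibition of proliferation calculated per concentration; IC50 derived from dose-dependent response.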

[2] = tested on: HepG2; test: Cytotoxicity against human HepG2 cells after 48 hrs by MTT assay; assay type: functional, cell-based; conditions: HepG2, 48 h; summary of the method: as §1

SMILES | pIC50 [1] | pIC50 [2]
C[C@@]12CC[C@@H]3[C@@](CC[C@H]4[C@@]3(C)CCC[C@@]4(C)C(=O)NCC(=O)OCCOc3no[n+]([O-])c3S(=O)(=O)c3ccccc3)(CC(=O)O1)C2 | 5.45 | 
C[C@@]12CC[C@@H]3[C@@](CC[C@H]4[C@@]3(C)CCC[C@@]4(C)C(=O)NCC(=O)OCCOc3no[n+]([O-])c3S(=O)(=O)c3ccccc3)(CC1=O)C2 | 5.56 | < 4.30
C[C@@]12CC[C@@H]3[C@@](CC[C@H]4[C@@]3(C)CCC[C@@]4(C)C(=O)NCC(=O)OCCCOc3no[n+]([O-])c3S(=O)(=O)c3ccccc3)(CC1=O)C2 | 5.09 | 
C[C@@]12CC[C@@H]3[C@@](CC[C@H]4[C@@]3(C)CCC[C@@]4(C)C(=O)NCC(=O)OCC#CCOc3no[n+]([O-])c3S(=O)(=O)c3ccccc3)(CC1=O)C2 | 6.60 | 5.37
C[C@@]12CC[C@@H]3[C@@](CC[C@H]4[C@@]3(C)CCC[C@@]4(C)C(=O)NCC(=O)OCCCOc3no[n+]([O-])c3S(=O)(=O)c3ccccc3)(CC(=O)O1)C2 | 5.69 | 
C[C@]12CC[C@@H]3[C@](CC[C@H]4[C@@]3(C)CCC[C@@]4(C)C(=O)NCC(=O)OCCCCOc3no[n+]([O-])c3S(=O)(=O)c3ccccc3)(C1)C(C=O)O2 (some centres not stated) | 5.28 | 
C=C1C(=O)[C@@]2(C)CC[C@@H]3[C@]1(CC[C@H]1[C@@]3(C)CCC[C@@]1(C)C(=O)NCC(=O)OCCOc1no[n+]([O-])c1S(=O)(=O)c1ccccc1)C2 | 6.00 | 5.15
C=C1C(=O)[C@@]2(C)CC[C@@H]3[C@]1(CC[C@H]1[C@@]3(C)CCC[C@@]1(C)C(=O)NCC(=O)OCCCOc1no[n+]([O-])c1S(=O)(=O)c1ccccc1)C2 | 7.80 | 4.41
C=C[C@]12CC[C@H]3[C@@](C)(CCC[C@@]3(C)C(=O)O)[C@@H]1CC[C@](C)(COC(=O)CCC(=O)OCCOc1no[n+]([O-])c1S(=O)(=O)c1ccccc1)C2 | 5.70 | 5.19
C=C[C@]12CC[C@H]3[C@@](C)(CCC[C@@]3(C)C(=O)O)[C@@H]1CC[C@](C)(COC(=O)CCC(=O)OCCCOc1no[n+]([O-])c1S(=O)(=O)c1ccccc1)C2 | < 4.30 | 
C=C[C@]12CC[C@H]3[C@@](C)(CCC[C@@]3(C)C(=O)O)[C@@H]1CC[C@](C)(COC(=O)CCC(=O)OCC#CCOc1no[n+]([O-])c1S(=O)(=O)c1ccccc1)C2 | 5.42 | 5.12
COC(=O)[C@]1(C)CCC[C@@]2(C)[C@@H]3CC[C@@]4(C)C[C@]3(CC[C@@H]21)C/C4=N\OC(=O)CCC(=O)OCCOc1no[n+]([O-])c1S(=O)(=O)c1ccccc1 |  | 4.52
COC(=O)[C@]1(C)CCC[C@@]2(C)[C@@H]3CC[C@@]4(C)C[C@]3(CC[C@@H]21)C/C4=N\OC(=O)CCC(=O)OCCCOc1no[n+]([O-])c1S(=O)(=O)c1ccccc1 |  | 4.48
COC(=O)[C@]1(C)CCC[C@@]2(C)[C@@H]3CC[C@@]4(C)C[C@]3(CC[C@@H]21)C/C4=N\OC(=O)CCC(=O)OCCCCOc1no[n+]([O-])c1S(=O)(=O)c1ccccc1 |  | 5.29
COC(=O)[C@]1(C)CCC[C@@]2(C)[C@@H]3CC[C@@]4(C)C[C@]3(CC[C@@H]21)C/C4=N\OC(=O)CCC(=O)OCCOCCOc1no[n+]([O-])c1S(=O)(=O)c1ccccc1 | 5.67 | 5.56
COC(=O)[C@]12CCC(C)(C)C[C@H]1[C@H]1C(=O)C=C3[C@@]4(C)C=C(C#N)C(=O)C(C)(C)[C@@H]4CC[C@@]3(C)[C@]1(C)CC2 [BARDOXOLONE METHYL] | 5.23 | 5.30
CC[C@@]1(O)C(=O)OCc2c1cc1n(c2=O)Cc2cc3ccccc3nc2-1 [CAMPTOTHECIN] | 5.56 | 
C[C@@]12CC[C@@H]3[C@@](CC[C@H]4[C@@]3(C)CCC[C@@]4(C)C(=O)O)(CC1=O)C2 [ISOSTEVIOL] | < 4.00 | < 4.00
